In ChEMBL document CHEMBL1145271 (Bioorg Med Chem Lett, 2005):

Experiments:
[1] = molecular target: T1, Kappa-type opioid receptor (Homo sapiens, UniProt P41145); test: Inhibition of [3H]diprenorphine binding to human Opioid receptor kappa 1 expressed in chinese hamster ovary cells; type: cell-based, CHO
How it was run: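 Ki from inhibition of [3H]diprenorphine binding to human κ-opioid receptor. Mean of at least three independent experiments, each run in duplicate.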

[2] = molecular target: T1, Kappa-type opioid receptor; test: Effective concentration for activation of human Opioid receptor kappa 1 expressed in chinese hamster ovary cells to enhance [35S]GTP-gamma-S, binding; type: functional, cell-based
How it was run: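 EC50 for human κ-opioid receptor activation, read as enhancement of [35S]GTPγS binding. Mean of at least three independent experiments, each run in duplicate.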

[3] = molecular target: T1, Kappa-type opioid receptor; test: Activation of human Opioid receptor kappa 1 expressed in chinese hamster ovary cells to enhance [35S]GTP-gamma-S, binding compared to U50,488H; type: functional, cell-based
How it was run: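 Agonist efficacy at human κ-opioid receptor, read as enhancement of [35S]GTPγS binding and expressed as % of the maximal response to U50,488H. Mean of at least three independent experiments, each run in duplicate.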

T1 sequence (P41145 whole entry): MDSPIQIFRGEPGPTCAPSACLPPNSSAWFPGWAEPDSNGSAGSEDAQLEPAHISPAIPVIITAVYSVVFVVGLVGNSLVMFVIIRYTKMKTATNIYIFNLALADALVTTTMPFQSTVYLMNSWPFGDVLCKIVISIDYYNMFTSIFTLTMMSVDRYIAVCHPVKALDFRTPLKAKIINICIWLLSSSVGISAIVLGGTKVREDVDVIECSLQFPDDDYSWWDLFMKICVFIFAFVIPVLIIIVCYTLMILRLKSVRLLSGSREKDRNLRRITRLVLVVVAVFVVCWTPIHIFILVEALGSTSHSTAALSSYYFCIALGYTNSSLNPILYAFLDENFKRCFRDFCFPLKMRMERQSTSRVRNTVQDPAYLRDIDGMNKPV

| SMILES | Ki [1] [nM] | EC50 [2] [nM] | Efficacy [3] [%] |
| --- | --- | --- | --- |
| CN[C@@H]1C[C@@H](C(=O)OC)[C@]2(C)CC[C@H]3C(=O)O[C@H](c4ccoc4)C[C@]3(C)[C@H]2C1=O | > 10000 |  |  |
| CCC(=O)O[C@H]1C[C@@H](C(=O)OC)[C@]2(C)CC[C@H]3C(=O)O[C@H](c4ccoc4)C[C@]3(C)[C@H]2C1=O | 7.2 | 20.4 | 94 |
| COC(=O)[C@@H]1C[C@H](OC(=O)[C@H](C)N)C(=O)[C@H]2[C@@]1(C)CC[C@H]1C(=O)O[C@H](c3ccoc3)C[C@]21C | > 10000 |  |  |
| COC(=O)[C@@H]1C[C@H](OC(=O)CNC(C)=O)C(=O)[C@H]2[C@@]1(C)CC[C@H]1C(=O)O[C@H](c3ccoc3)C[C@]21C | > 10000 |  |  |
| CCCC(=O)O[C@H]1C[C@@H](C(=O)OC)[C@]2(C)CC[C@H]3C(=O)O[C@H](c4ccoc4)C[C@]3(C)[C@H]2C1=O | 4.9 | 9.9 | 97 |
| CCCO[C@H]1C[C@@H](C(=O)OC)[C@]2(C)CC[C@H]3C(=O)O[C@H](c4ccoc4)C[C@]3(C)[C@H]2C1=O [SALVINORIN A PROPYL ETHER] | 28.7 | 67.4 | 100 |
| COC(=O)[C@@H]1C[C@H](O)C(=O)[C@H]2[C@@]1(C)CC[C@H]1C(=O)O[C@H](c3ccoc3)C[C@]21C |  |  | 98 |
| CCCCO[C@H]1C[C@@H](C(=O)OC)[C@]2(C)CCC3C(=O)O[C@H](c4ccoc4)C[C@]3(C)[C@H]2C1=O (stereo partly drawn) | 35.8 | 104 |  |
| COC(=O)[C@@H]1C[C@H](OC(N)=O)C(=O)[C@H]2[C@@]1(C)CC[C@H]1C(=O)O[C@H](c3ccoc3)C[C@]21C | 3.2 | 6.2 | 99 |
| CNC(=O)O[C@H]1C[C@@H](C(=O)OC)[C@]2(C)CC[C@H]3C(=O)O[C@H](c4ccoc4)C[C@]3(C)[C@H]2C1=O | 83 | 201 | 81 |
| COC(=O)[C@@H]1C[C@H](OCc2ccccc2)C(=O)[C@H]2[C@@]1(C)CCC1C(=O)O[C@H](c3ccoc3)C[C@@]12C (stereo partly drawn) | 75.7 | 161 |  |
| C=CCO[C@H]1C[C@@H](C(=O)OC)[C@]2(C)CCC3C(=O)O[C@H](c4ccoc4)C[C@]3(C)[C@H]2C1=O (stereo partly drawn) | 60.1 | 145 | 106 |
| COC(=O)[C@@H]1C[C@@H](N(C)C)C(=O)[C@H]2[C@@]1(C)CC[C@H]1C(=O)O[C@H](c3ccoc3)C[C@]21C | 90.9 | 343 | 105 |
| CCN[C@@H]1C[C@@H](C(=O)OC)[C@]2(C)CC[C@H]3C(=O)O[C@H](c4ccoc4)C[C@]3(C)[C@H]2C1=O | 28.9 | 68.9 |  |
| COC(=O)[C@@H]1C[C@H](OC(=O)CN(C)C)C(=O)[C@H]2[C@@]1(C)CC[C@H]1C(=O)O[C@H](c3ccoc3)C[C@]21C | > 10000 |  |  |
| COC(=O)[C@@H]1C[C@H](OC)C(=O)[C@H]2[C@@]1(C)CC[C@H]1C(=O)O[C@H](c3ccoc3)C[C@]21C | 220 | 389 | 98 |
| CCNC(=O)O[C@H]1C[C@@H](C(=O)OC)[C@]2(C)CC[C@H]3C(=O)O[C@H](c4ccoc4)C[C@]3(C)[C@H]2C1=O | 462 | > 1000 |  |
| CCO[C@H]1C[C@@H](C(=O)OC)[C@]2(C)CC[C@H]3C(=O)O[C@H](c4ccoc4)C[C@]3(C)[C@H]2C1=O |  |  | 103 |
